Beta apoptosis – inhibitors of cytokine-induced beta cell apoptosis, primary screen, luminescence | INS-1E cytokine-induced death, ATP luminescence, 48 h; percent of positive-control rescue, neutral wells zero | protection from apoptosis, % (concentration not given with the values) | 0.8% of 300,000 active;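 active means Every replicate reaches about 75%, or at least half do and their mean reaches it too, limit read from the data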;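 further: 0% = cytokine-treated negative control wells and 100% = positive control rescue; higher means more ATP so stronger rescue from cytokine killing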
Efflux pump mplx – inhibitors of Candida efflux pumps in yeast, primary screen, S. cerevisiae, Nile Red, multiplex | S. cerevisiae Candida pump triplex | inhibition, % at 10 µM | 0.44% of 330,000 active | AID 485275, 2010;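 active means plate passing quality check with inhibition over a set limit, or well fluorescence over plate mean plus 4 SD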;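 further: Nile Red retained in pooled yeast measured as flow cytometry median fluorescence; 0% = buffer negative control and 100% = Enniatin B positive control; higher means more Nile Red kept so more efflux inhibition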
T cruzi inh – inhibitors of intracellular T. cruzi growth, primary screen, luminescence, NIH3T3 host cells | AID 1885, 2009 | T. cruzi beta-gal in NIH3T3, 90 h | inhibition, % (test concentration not listed) | 1.4% of 300,000 active;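 active means mean inhibition across valid replicates above about 55%, limit read from the data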;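 further: signal also drops with host cell toxicity which is not excluded here; 0% = plate median of DMSO wells and 100% = zero luminescence signal; higher percent means less beta-gal luminescence so fewer parasites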
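assay system = mouse NIH/3T3 fibroblasts infected with β-gal-expressing T. cruzi Tulahuen C4 | input = 5,000 NIH/3T3 host cells per well | buffer or medium = DMEM plus 2% FBS | timing = 3 h host attachment, then at least 90 h co-culture | measured by = GalScreen luminescence, 60 min | evaluation = luminescence reflecting intracellular parasite burden, expressed as percent inhibition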
Mot1-301 SUMO – yeast Mot1-301 growth rescue at high temperature, primary screen, SUMOylation pathway inhibitor project, S. cerevisiae, ATP luminescence, 38.5C | S. cerevisiae Mot1-301 growth rescue; percent above DMSO median, 100 means doubled | growth rescue, % at 18.8 µM | AID 2716, 2010 | 1% of 320,000 active;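 active means every valid replicate shows activation above 250% relative to neutral control wells; inactive means the rest, any valid replicate at or below 250%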;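 further: OY570 slx delta 5 strain wells were the positive control but not used for scaling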
CSC inhib – cancer stem cell viability inhibitors, primary screen, luminescence; cancer stem cell-like cells viability; inhibition, % at 7.5 µM; 1.1% of 300,000 active; AID 2717, 2010; in the data active means inhibition above about 75%; tested in HMLE shEcad cells
WT yeast gro inh – growth inhibition of WT strain, primary screen, mitochondrial fusion inhibitor project, WT and mutant strains, chemical genetic. mitochondrial fusion phenotypic screen. inhibition, % at 10 µM. 2.1% of 190,000 active; in the data active means inhibition above about 58%; tested in S. cerevisiae
Mot1 SUMO dose – growth restoration of Mot1-301 yeast on galactose, dose response, SUMO pathway inhibitor project, whole organism, S. cerevisiae, ATP luminescence, cherry-picked samples. shares compounds with Mot1-301 SUMO. S. cerevisiae Mot1-301 galactose growth, 24 h; -100 = growth of slx-deleted rescue strain. growth activity, percent, % at 42 µM. 2,300 tested, under 10 active. AID 493004, 2010;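 active means Signal drops as the depositor expects, and the fitted half-maximal dose is no more than ten times the top valid tested dose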;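 further: more negative values mean stronger growth rescue toward the control strain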
Active calls of the source: *. Shown are actives, neighbours in structure and some others; about 4.8% of the full set was active somewhere.

CCOC(=O)C1(CCOc2ccccc2)CCN(Cc2ccccc2O)CC1 was read as Beta apoptosis 8, Efflux pump mplx 0, T cruzi inh 29, Mot1-301 SUMO -23 and CSC inhib 40.
CN(C)c1cccc(C(=O)N2CCCC(CCC(=O)NCc3ccccc3F)C2)c1 (stereo not given) was read as Beta apoptosis -1, Efflux pump mplx 1, T cruzi inh -11, Mot1-301 SUMO -10 and CSC inhib 14.
Screening FC(F)(F)c1nc2ccccc2n2c(-c3ccc(Cl)cc3Cl)nnc12 returned Beta apoptosis 3, Efflux pump mplx 0, T cruzi inh -19, Mot1-301 SUMO active, WT yeast gro inh 4 and Mot1 SUMO dose 0.
c1ccc2cc(Cn3ccnc3)ccc2c1 was read as Beta apoptosis -2, Efflux pump mplx 0, T cruzi inh 7, Mot1-301 SUMO 413*, CSC inhib -20 and Mot1 SUMO dose -1.
Screening Fc1cccc(F)c1-c1nc(-c2ccncc2)no1 returned Beta apoptosis 3, Efflux pump mplx 0, T cruzi inh 13, Mot1-301 SUMO 952*, CSC inhib -10 and Mot1 SUMO dose 0.
For Cn1cnnc1SCC(=O)Nc1ccccc1Oc1ccccc1 the results were Beta apoptosis -3, Efflux pump mplx 0, T cruzi inh 1, Mot1-301 SUMO -2, CSC inhib 7 and WT yeast gro inh -2.
Cn1cc(C(=O)N2CCCC(Nc3ccc(F)cc3)C2)c2ccccc21 (stereo not given) was read as Beta apoptosis 8, Efflux pump mplx 0, T cruzi inh 17, Mot1-301 SUMO 662*, CSC inhib 20 and Mot1 SUMO dose 1.
`CCN(CC(=O)Nc1c(F)cccc1F)C(=O)C1CC1C` (stereo not given) gave Beta apoptosis -5, Efflux pump mplx 0, T cruzi inh -5, Mot1-301 SUMO -17 and CSC inhib -12.
Screening CCN(CC)C(=O)c1sc(NC(=O)C(C)C)c(C#N)c1C returned Beta apoptosis -7, Efflux pump mplx 0, T cruzi inh inconclusive, Mot1-301 SUMO -10, CSC inhib -3 and WT yeast gro inh -10.
For COc1cccc(CN2CC(C(=O)NCCCCc3ccccn3)CCC2=O)c1 (stereo not given) the results were Beta apoptosis -1, Efflux pump mplx 0, T cruzi inh 0, Mot1-301 SUMO -15 and CSC inhib -4.
For Cc1cccc(C)c1NC(=O)Cn1c(=O)n(CCCC(=O)NCc2ccco2)c(=O)c2sccc21 the results were Beta apoptosis -5, Efflux pump mplx 0, T cruzi inh -4, Mot1-301 SUMO -7, CSC inhib -25 and WT yeast gro inh -16.
`CC1CCCN(C(=O)C2CCN(S(=O)(=O)c3cccc4nonc34)CC2)C1` (stereo not given) gave Beta apoptosis 4, Efflux pump mplx 0, T cruzi inh -4, Mot1-301 SUMO -15 and CSC inhib -12.
`COc1ccc(C2=NOC(Cn3nc(C(=O)NCc4cccs4)cc3-c3ccccc3)C2)cc1` (stereo not given) gave Beta apoptosis 3, Efflux pump mplx 0, T cruzi inh 18, Mot1-301 SUMO 692*, CSC inhib 2 and Mot1 SUMO dose 0.
`Cc1ccc(OCC(=O)O/N=C(\N)Cc2ccc(Cl)cc2)cc1` gave Beta apoptosis -6, Efflux pump mplx 0, T cruzi inh 4, Mot1-301 SUMO -14, CSC inhib -13 and WT yeast gro inh 21.
`COc1ccccc1N1CCN(C(=O)c2sc3ncnc(N4CCN(c5ccccn5)CC4)c3c2C)CC1` gave Beta apoptosis -2, Efflux pump mplx 0, T cruzi inh 12, Mot1-301 SUMO 442* and Mot1 SUMO dose 0.
Clc1ccc(CONc2ncnc3nonc23)c(Cl)c1 was read as Beta apoptosis 9, Efflux pump mplx 0, T cruzi inh 28, Mot1-301 SUMO active, CSC inhib 25, WT yeast gro inh -7 and Mot1 SUMO dose -2.
For COc1ccc([N+](=O)[O-])cc1NC(=O)C1CCCN1S(=O)(=O)c1cccs1 (stereo not given) the results were Beta apoptosis -2, Efflux pump mplx 0, T cruzi inh -10, Mot1-301 SUMO 418*, CSC inhib -6 and Mot1 SUMO dose 0.
For CCN(CC)C(=O)Cn1c(=O)n(CCCC(=O)NCc2ccccc2)c(=O)c2sccc21 the results were Beta apoptosis -2, Efflux pump mplx 0, T cruzi inh -14, Mot1-301 SUMO 539*, CSC inhib -4, WT yeast gro inh -13 and Mot1 SUMO dose 1.
For Cc1ccc(C)c(-n2nnnc2SCC(=O)Nc2c(C)n(C)n(-c3ccccc3)c2=O)c1 the results were Beta apoptosis 0, Efflux pump mplx 0, T cruzi inh -1, Mot1-301 SUMO 377*, CSC inhib -7, WT yeast gro inh 15 and Mot1 SUMO dose 0.
CCS(=O)CC(=O)Nc1c(-c2ccccc2)oc2ccccc2c1=O (stereo not given) was read as Beta apoptosis -5, Efflux pump mplx 0, T cruzi inh -6, Mot1-301 SUMO -9 and CSC inhib 5.
For COc1ccccc1N1C(=O)c2ccccc2NC1C(OC)OC (stereo not given) the results were Beta apoptosis -1, Efflux pump mplx 0, T cruzi inh -3, Mot1-301 SUMO active, CSC inhib -8, WT yeast gro inh -6 and Mot1 SUMO dose 0.
Cc1ccccc1NC(=O)COC(=O)C1C2CC3OC(=O)C1C3C2 (stereo not given) was read as Beta apoptosis 0, Efflux pump mplx 0, T cruzi inh -1, Mot1-301 SUMO 474* and Mot1 SUMO dose 1.
Screening CC1CCCCN1C(=S)NCc1ccco1 (stereo not given) returned Beta apoptosis -3, Efflux pump mplx 0, T cruzi inh -6, Mot1-301 SUMO 7, CSC inhib -4 and WT yeast gro inh -7.
Screening COc1ccc(S(=O)(=O)N2CC(C)N(C(=O)N(C)C)C2C)cc1 (stereo not given) returned Beta apoptosis 3, Efflux pump mplx 0, T cruzi inh -13, Mot1-301 SUMO 63 and CSC inhib -7.
c1ccc2nc(-c3ccc(N4CCOCC4)cc3)ccc2c1 was read as Beta apoptosis 4, Efflux pump mplx 0, T cruzi inh 11, Mot1-301 SUMO -34 and WT yeast gro inh -16.
`Fc1cccc(Nc2ncnc3sccc23)c1` gave Beta apoptosis -5, Efflux pump mplx 0, T cruzi inh -2, Mot1-301 SUMO 655*, CSC inhib 41 and Mot1 SUMO dose 0.

Bioassay records: PubChem BioAssay, several laboratories
